According to ChEMBL document CHEMBL3124903, “Synthesis, docking and evaluation of antioxidant and antimicrobial activities of novel 1,2,4-triazolo[3,4-b][1,3,4]thiadiazol-6-yl)selenopheno[2,3-d]pyrimidines” (Eur J Med Chem, 2014):
Converted amounts (≈) assume the structure as drawn.

Columns and labels:
Format in all cases: functional
Aspergillus flavus = assay: Antifungal activity against Aspergillus flavus assessed as growth inhibition by NCCLS broth dilution assay
Bacillus subtilis = assay: Antibacterial activity against Bacillus subtilis assessed as growth inhibition by microdilution broth susceptibility assay
Klebsiella pneumoniae = assay: Antibacterial activity against Klebsiella pneumoniae assessed as growth inhibition by microdilution broth susceptibility assay
[1] = Antioxidant activity assessed as NO radical scavenging activity after 150 mins by griess reagent method
[2] = tested on: Radical scavenging activity; assay: Antioxidant activity assessed as DPPH radical scavenging activity after 30 mins by spectrophotometric assay
In short: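 The compound is mixed with methanolic DPPH and incubated for 30 min at room temperature. Absorbance is read against a blank at 517 nm. Percent scavenging is taken from absorbance of a control with all reagents except the compound versus the sample. Runs are in triplicate, and IC50 is reported.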

[3] = Antioxidant activity assessed as H2O2 radical scavenging activity
Candida albicans = assay: Antifungal activity against Candida albicans assessed as growth inhibition by NCCLS broth dilution assay
In short: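 Yeast susceptibility is tested by the NCCLS reference broth dilution method. MIC is read as the endpoint, and a DMSO vehicle control is included.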

Staphylococcus aureus = assay: Antibacterial activity against Staphylococcus aureus assessed as growth inhibition by microdilution broth susceptibility assay
Escherichia coli = assay: Antibacterial activity against Escherichia coli assessed as growth inhibition by microdilution broth susceptibility assay

Cc1c(-c2nn3c(-c4ccc(O)cc4)nnc3s2)[se]c2ncnc(Nc3ccc(Cl)cc3)c12
MIC (Aspergillus flavus): 3.12 µg/mL (≈ 5.79 µM) | MIC (Bacillus subtilis): 3.12 µg/mL | MIC (Klebsiella pneumoniae): 6.25 µg/mL | IC50 [1]: 13.72 µg/mL (≈ 25.5 µM) | IC50 [2]: 11.02 µg/mL (≈ 20.4 µM) | IC50 [3]: 15.38 µg/mL (≈ 28.5 µM) | MIC (Candida albicans): 1.56 µg/mL (≈ 2.89 µM) | MIC (Staphylococcus aureus): 6.25 µg/mL | MIC (Escherichia coli): 6.25 µg/mL

O=C1O[C@H]([C@@H](O)CO)C(O)=C1O [ASCORBIC ACID]
IC50 [1]: 14.62 µg/mL (≈ 83 µM) | IC50 [2]: 12.27 µg/mL (≈ 69.7 µM) | IC50 [3]: 15.24 µg/mL (≈ 86.5 µM)

Cc1c(-c2nn3c(-c4ccccc4)nnc3s2)[se]c2ncnc(Nc3ccc(F)c(Cl)c3)c12
MIC (Aspergillus flavus): 50 µg/mL (≈ 92.4 µM) | MIC (Bacillus subtilis): 50 µg/mL | MIC (Klebsiella pneumoniae): 100 µg/mL | IC50 [1]: 20.27 µg/mL (≈ 37.5 µM) | IC50 [2]: 13.24 µg/mL (≈ 24.5 µM) | IC50 [3]: 22.92 µg/mL (≈ 42.4 µM) | MIC (Candida albicans): 25 µg/mL (≈ 46.2 µM) | MIC (Staphylococcus aureus): 50 µg/mL | MIC (Escherichia coli): 100 µg/mL

Cc1ccc(-c2nnc3sc(-c4[se]c5ncnc(Nc6ccc(F)c(Cl)c6)c5c4C)nn23)cc1
MIC (Aspergillus flavus): 12.5 µg/mL (≈ 22.5 µM) | MIC (Bacillus subtilis): 12.5 µg/mL | MIC (Klebsiella pneumoniae): 12.5 µg/mL | IC50 [1]: 16.52 µg/mL (≈ 29.8 µM) | IC50 [2]: 12.86 µg/mL (≈ 23.2 µM) | IC50 [3]: 18.36 µg/mL (≈ 33.1 µM) | MIC (Candida albicans): 25 µg/mL (≈ 45.1 µM) | MIC (Staphylococcus aureus): 6.25 µg/mL | MIC (Escherichia coli): 12.5 µg/mL

Cc1c(-c2nn3c(-c4ccc(O)cc4)nnc3s2)[se]c2ncnc(Nc3ccc(F)c(Cl)c3)c12
MIC (Aspergillus flavus): 1.56 µg/mL (≈ 2.8 µM) | MIC (Bacillus subtilis): 3.12 µg/mL | MIC (Klebsiella pneumoniae): 3.12 µg/mL | IC50 [1]: 8.2 µg/mL (≈ 14.7 µM) | IC50 [2]: 9.46 µg/mL (≈ 17 µM) | IC50 [3]: 12.54 µg/mL (≈ 22.5 µM) | MIC (Candida albicans): 1.56 µg/mL (≈ 2.8 µM) | MIC (Staphylococcus aureus): 3.12 µg/mL | MIC (Escherichia coli): 3.12 µg/mL

O=C(O)c1cn(C2CC2)c2cc(N3CCNCC3)c(F)cc2c1=O [CIPROFLOXACIN]
MIC (Bacillus subtilis): 6.25 µg/mL | MIC (Klebsiella pneumoniae): 6.25 µg/mL

Cc1c(-c2nn3c(-c4ccc([N+](=O)[O-])cc4)nnc3s2)[se]c2ncnc(Nc3ccc(F)c(Cl)c3)c12
MIC (Aspergillus flavus): > 100 µg/mL | MIC (Bacillus subtilis): 100 µg/mL | MIC (Klebsiella pneumoniae): 50 µg/mL | IC50 [1]: 30.17 µg/mL (≈ 51.5 µM) | IC50 [2]: 26.94 µg/mL (≈ 46 µM) | IC50 [3]: 36.42 µg/mL (≈ 62.2 µM) | MIC (Candida albicans): > 100 µg/mL | MIC (Staphylococcus aureus): 100 µg/mL | MIC (Escherichia coli): 50 µg/mL

Cc1c(-c2nn3c(-c4ccccc4)nnc3s2)[se]c2ncnc(Nc3ccc(Cl)cc3)c12
MIC (Aspergillus flavus): 50 µg/mL (≈ 95.6 µM) | MIC (Bacillus subtilis): > 100 µg/mL | MIC (Klebsiella pneumoniae): > 100 µg/mL | IC50 [1]: 18.41 µg/mL (≈ 35.2 µM) | IC50 [2]: 14.82 µg/mL (≈ 28.3 µM) | IC50 [3]: 17.03 µg/mL (≈ 32.6 µM) | MIC (Candida albicans): > 100 µg/mL | MIC (Staphylococcus aureus): 50 µg/mL | MIC (Escherichia coli): > 100 µg/mL

COc1ccc(-c2nnc3sc(-c4[se]c5ncnc(Nc6ccc(F)c(Cl)c6)c5c4C)nn23)cc1
MIC (Aspergillus flavus): 3.12 µg/mL (≈ 5.47 µM) | MIC (Bacillus subtilis): 3.12 µg/mL | MIC (Klebsiella pneumoniae): 6.25 µg/mL | IC50 [1]: 12.74 µg/mL (≈ 22.3 µM) | IC50 [2]: 10.41 µg/mL (≈ 18.2 µM) | IC50 [3]: 17.08 µg/mL (≈ 29.9 µM) | MIC (Candida albicans): 3.12 µg/mL (≈ 5.47 µM) | MIC (Staphylococcus aureus): 6.25 µg/mL | MIC (Escherichia coli): 6.25 µg/mL

Cc1ccc(-c2nnc3sc(-c4[se]c5ncnc(Nc6ccc(Cl)cc6)c5c4C)nn23)cc1
MIC (Aspergillus flavus): 50 µg/mL (≈ 93.1 µM) | MIC (Bacillus subtilis): 50 µg/mL | MIC (Klebsiella pneumoniae): 25 µg/mL | IC50 [1]: 21.64 µg/mL (≈ 40.3 µM) | IC50 [2]: 13.31 µg/mL (≈ 24.8 µM) | IC50 [3]: 19.14 µg/mL (≈ 35.6 µM) | MIC (Candida albicans): > 100 µg/mL | MIC (Staphylococcus aureus): 25 µg/mL | MIC (Escherichia coli): 50 µg/mL

OC(Cn1cncn1)(Cn1cncn1)c1ccc(F)cc1F [FLUCONAZOLE]
MIC (Aspergillus flavus): 3.12 µg/mL (≈ 10.2 µM) | MIC (Candida albicans): 3.12 µg/mL (≈ 10.2 µM)

COc1ccc(-c2nnc3sc(-c4[se]c5ncnc(Nc6ccc(Cl)cc6)c5c4C)nn23)cc1
MIC (Aspergillus flavus): 6.25 µg/mL (≈ 11.3 µM) | MIC (Bacillus subtilis): 25 µg/mL | MIC (Klebsiella pneumoniae): 25 µg/mL | IC50 [1]: 19.82 µg/mL (≈ 35.8 µM) | IC50 [2]: 12.75 µg/mL (≈ 23.1 µM) | IC50 [3]: 21.09 µg/mL (≈ 38.1 µM) | MIC (Candida albicans): 6.25 µg/mL (≈ 11.3 µM) | MIC (Staphylococcus aureus): 12.5 µg/mL | MIC (Escherichia coli): 12.5 µg/mL

Cc1cc(C(C)(C)C)c(O)c(C(C)(C)C)c1 [BUTYLATED HYDROXYTOLUENE]
IC50 [1]: 19.06 µg/mL (≈ 86.5 µM) | IC50 [2]: 16.53 µg/mL (≈ 75 µM) | IC50 [3]: 17.82 µg/mL (≈ 80.9 µM)

Cc1c(-c2nn3c(-c4ccc([N+](=O)[O-])cc4)nnc3s2)[se]c2ncnc(Nc3ccc(Cl)cc3)c12
MIC (Aspergillus flavus): > 100 µg/mL | MIC (Bacillus subtilis): > 100 µg/mL | MIC (Klebsiella pneumoniae): > 100 µg/mL | IC50 [1]: 46.92 µg/mL (≈ 82.6 µM) | IC50 [2]: 33.28 µg/mL (≈ 58.6 µM) | IC50 [3]: 48.31 µg/mL (≈ 85.1 µM) | MIC (Candida albicans): > 100 µg/mL | MIC (Staphylococcus aureus): > 100 µg/mL | MIC (Escherichia coli): > 100 µg/mL
